Legend:
[1] = Selectivity ratio of IC50 for COX1 to IC50 for COX2
Outline: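 Ovine COX-1 and COX-2 inhibitor screening kit. Reaction started with arachidonic acid and quenched with 1 M HCl. PGH2 reduced to PGF2α by SnCl2, then quantified by prostaglandin antiserum immunoassay read at 405 nm. Heat-inactivated enzymes (boiling water, 3 min) served as background. Compounds tested in duplicate. Selectivity taken as IC50(COX-1)/IC50(COX-2).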

PC-3 [2] = experiment: Anticancer activity against human PC3 cells; format: functional
[3] = Partition coefficient, log P of the compound; format: physicochemical; conditions: octanol/water
Outline: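 Calculated rather than measured, as one of several physico-chemical descriptors used in quantitative structure–activity correlation with COX-2 inhibition.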

[4] = biological target: Prostaglandin G/H synthase 2 (Ovis aries) (UniProt P79208)
Sequence of Prostaglandin G/H synthase 2 (Ovis aries) (P79208 whole entry, looked up): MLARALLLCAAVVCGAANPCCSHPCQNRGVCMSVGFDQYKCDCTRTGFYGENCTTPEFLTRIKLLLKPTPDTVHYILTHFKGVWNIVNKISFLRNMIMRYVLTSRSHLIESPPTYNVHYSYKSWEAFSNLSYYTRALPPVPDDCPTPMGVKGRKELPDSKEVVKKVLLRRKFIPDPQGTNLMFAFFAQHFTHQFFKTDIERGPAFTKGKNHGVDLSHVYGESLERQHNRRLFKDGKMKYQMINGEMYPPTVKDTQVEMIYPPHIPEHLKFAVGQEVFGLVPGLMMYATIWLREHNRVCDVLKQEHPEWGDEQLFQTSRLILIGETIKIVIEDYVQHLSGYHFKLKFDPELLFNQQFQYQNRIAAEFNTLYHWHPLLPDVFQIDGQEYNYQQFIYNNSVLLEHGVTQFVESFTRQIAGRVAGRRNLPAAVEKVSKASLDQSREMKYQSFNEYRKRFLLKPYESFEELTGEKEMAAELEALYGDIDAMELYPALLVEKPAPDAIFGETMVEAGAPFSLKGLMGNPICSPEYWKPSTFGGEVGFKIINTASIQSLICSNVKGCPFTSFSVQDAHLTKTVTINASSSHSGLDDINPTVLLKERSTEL

[5] = biological target: Prostaglandin G/H synthase 1 (Ovis aries) (UniProt P05979)
Sequence of Prostaglandin G/H synthase 1 (Ovis aries) (P05979 whole entry, looked up): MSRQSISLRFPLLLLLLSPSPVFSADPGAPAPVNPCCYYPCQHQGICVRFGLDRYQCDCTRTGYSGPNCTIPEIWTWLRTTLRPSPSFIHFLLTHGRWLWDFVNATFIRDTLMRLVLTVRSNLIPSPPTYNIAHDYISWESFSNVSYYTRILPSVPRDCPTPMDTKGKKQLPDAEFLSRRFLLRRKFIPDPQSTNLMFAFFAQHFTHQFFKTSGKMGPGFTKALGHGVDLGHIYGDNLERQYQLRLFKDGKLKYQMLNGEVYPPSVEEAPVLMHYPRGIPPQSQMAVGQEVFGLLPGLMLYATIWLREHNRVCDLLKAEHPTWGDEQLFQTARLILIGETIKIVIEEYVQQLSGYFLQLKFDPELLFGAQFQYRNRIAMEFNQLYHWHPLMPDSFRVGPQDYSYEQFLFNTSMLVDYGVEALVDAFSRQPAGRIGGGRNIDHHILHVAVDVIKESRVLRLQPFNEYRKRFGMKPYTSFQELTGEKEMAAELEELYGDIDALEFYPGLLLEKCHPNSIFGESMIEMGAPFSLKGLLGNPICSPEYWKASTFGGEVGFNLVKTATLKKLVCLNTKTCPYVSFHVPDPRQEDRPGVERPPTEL

[6] = biological target: Prostaglandin G/H synthase 2 (Ovis aries) (UniProt P79208); conditions: at 1 µM
[7] = biological target: Prostaglandin G/H synthase 2 (Ovis aries) (UniProt P79208); conditions: at 10 µM
[8] = biological target: Prostaglandin G/H synthase 1 (Ovis aries) (UniProt P05979); conditions: at 1 µM
PC-3 [9] = experiment: Anticancer activity against human PC3 cells at 1 uM; format: functional
NCI-H522 = experiment: Anticancer activity against human NCI-H522 cells at 10 uM; format: functional
Outline: (§1)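 Tested at NIH in the standard 59-human-tumor-cell-line panel, at five concentrations from 10^-4 to 10^-8 M. Read-out is percent growth inhibition of the named cell line at 10^-5 M.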

SN12C = experiment: Anticancer activity against human SN12C cells at 10 uM; format: functional; outline: as §1

Row | Compound | Ratio IC50 [1] | GI50 (PC-3 [2]) | logP [3] | IC50 [4] | IC50 [5] | inhibition [6] | inhibition [7] | inhibition [8] | inhibition at 1 µM (PC-3 [9]) | inhibition at 10 µM (NCI-H522) | inhibition at 10 µM (SN12C)
1 | OC[C@H]1C[C@](O)(c2ccc(Cl)cc2)[C@@H](c2ccc(Cl)cc2)O1 | < 3.3 | 19.9 µM | 3.54 | 3 µM | < 10 µM | 43% | 68% | 56% | – | – | –
2 | CS(=O)(=O)c1ccc([C@H]2O[C@@H](CO)C[C@]2(O)c2ccc(S(C)(=O)=O)cc2)cc1 | < 1.5 | 100 µM | 0.792 | 6.5 µM | < 10 µM | 40% | 57% | 55% | – | – | –
3 | Cc1ccc(-c2cc(C(F)(F)F)nn2-c2ccc(S(N)(=O)=O)cc2)cc1 [CELECOXIB] | – | 47 µM | – | – | – | – | – | – | – | – | –
4 | COc1ccc([C@H]2O[C@@H](CO)C[C@]2(O)c2ccc(OC)cc2)cc1 | > 10 | 93.3 µM | 2 | < 1 µM | > 10 µM | 65% | 67% | 22% | – | – | –
5 | OC[C@H]1C[C@](O)(c2ccccc2Cl)[C@@H](c2ccccc2Cl)O1 | – | 22 µM | 3.54 | < 1 µM | < 10 µM | 67% | 68% | 73% | – | – | –
6 | CS(=O)(=O)c1ccc(C2=C(c3ccccc3)C(=O)OC2)cc1 [ROFECOXIB] | – | – | – | – | – | – | – | – | 15% | – | –
7 | O=C(O)[C@H]1C[C@](O)(c2ccccc2Cl)[C@@H](c2ccccc2Cl)O1 (relative stereo) | > 2.8 | – | 3.65 | 3.5 µM | > 10 µM | 37% | 82% | 34% | – | 72% | –
8 | O=C(O)[C@H]1C[C@](O)(c2ccccc2)[C@@H](c2ccccc2)O1 (relative stereo) | > 10 | – | 2.61 | < 1 µM | > 10 µM | 68% | 69% | -1.15% | – | – | –
9 | OC[C@H]1C[C@](O)(c2ccccc2)[C@@H](c2ccccc2)O1 | > 1.96 | – | 2.5 | 5.1 µM | > 10 µM | 28% | 77% | 2.8% | – | – | –
10 | O=C(O)[C@H]1C[C@](O)(c2ccc(Cl)cc2)[C@@H](c2ccc(Cl)cc2)O1 (relative stereo) | < 2.6 | – | 3.65 | 3.8 µM | < 10 µM | 30% | 94% | 55% | – | – | –
11 | OC[C@H]1C[C@](O)(c2ccc(F)cc2)[C@@H](c2ccc(F)cc2)O1 | > 10 | 95 µM | 2.78 | < 1 µM | > 10 µM | 88% | 82% | 22% | – | – | –
12 | O=C(O)[C@H]1C[C@](O)(c2ccc(F)cc2)[C@@H](c2ccc(F)cc2)O1 (relative stereo) | > 3.1 | – | 2.89 | 3.2 µM | > 10 µM | 37% | 90% | 30% | – | – | 60%

From ChEMBL document CHEMBL1154444, “2,3,5-Substituted tetrahydrofurans: COX-2 inhibitory activities of 5-hydroxymethyl-/carboxyl-2,3-diaryl-tetrahydro-furan-3-ols” (Eur J Med Chem, 2008)
